In ChEMBL document CHEMBL1177799 (Bioorg Med Chem Lett, 2010) one finds Ki and IC50 data, which are given here for 21 compounds.

In one experiment the target is Adenosine receptor A2a (Homo sapiens, UniProt P29274). The experiment can be described thus: Displacement of [3H]-ZM241385 from human adenosine A2A receptor expressed in CHO-K1 cells after 1 hr by scintillation counting. The format is cell-based. Background: In a radioligand displacement assay an active substance lowers the binding of a labelled ligand.
Sequence of Adenosine receptor A2a (P29274 whole entry): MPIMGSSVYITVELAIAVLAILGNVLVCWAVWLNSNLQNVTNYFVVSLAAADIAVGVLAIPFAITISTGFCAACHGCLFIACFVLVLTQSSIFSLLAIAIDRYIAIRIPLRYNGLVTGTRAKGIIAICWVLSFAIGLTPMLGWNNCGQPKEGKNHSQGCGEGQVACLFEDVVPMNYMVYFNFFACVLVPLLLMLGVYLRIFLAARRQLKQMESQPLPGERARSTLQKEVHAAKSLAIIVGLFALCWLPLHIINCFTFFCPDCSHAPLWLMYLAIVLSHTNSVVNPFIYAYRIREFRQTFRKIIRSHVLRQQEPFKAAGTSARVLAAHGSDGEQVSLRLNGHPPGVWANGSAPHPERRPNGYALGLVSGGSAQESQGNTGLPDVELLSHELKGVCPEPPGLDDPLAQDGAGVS
For experiment [1], the target named is T1, Adenosine receptor A2b (Homo sapiens, UniProt P29275).
T1 sequence (P29275 whole entry): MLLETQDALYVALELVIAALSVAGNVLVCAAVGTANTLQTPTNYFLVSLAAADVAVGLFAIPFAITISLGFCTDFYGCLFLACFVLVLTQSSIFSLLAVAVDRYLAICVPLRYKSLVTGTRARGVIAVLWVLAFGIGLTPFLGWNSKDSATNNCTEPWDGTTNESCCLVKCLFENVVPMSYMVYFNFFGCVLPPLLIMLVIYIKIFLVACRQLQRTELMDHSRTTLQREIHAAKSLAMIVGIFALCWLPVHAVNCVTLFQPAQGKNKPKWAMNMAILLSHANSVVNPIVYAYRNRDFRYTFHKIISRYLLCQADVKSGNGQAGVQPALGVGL
Kind of experiment: Antagonist activity at human adenosine A2B receptor expressed in CHO cells assessed as inhibition of adenosine-induced cAMP production. It is filed as functional, cell-based. The method, boiled down: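 CHO cells stably transfected with human A2B receptor, grown overnight as monolayer (7500 cells/well), washed with Krebs buffer, then exposed to compounds in Krebs buffer (final DMSO 1.1%) for 20–25 min. Wells emptied, cells lysed and cAMP measured with an enzyme-fragment complementation cAMP kit for adherent cells.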
Background: Cyclic AMP is a second messenger, typically raised through Gs and lowered through Gi signalling.

For a further experiment, the target named is T2, Adenosine receptor A1 (Homo sapiens, UniProt P30542).
T2 sequence (P30542 whole entry): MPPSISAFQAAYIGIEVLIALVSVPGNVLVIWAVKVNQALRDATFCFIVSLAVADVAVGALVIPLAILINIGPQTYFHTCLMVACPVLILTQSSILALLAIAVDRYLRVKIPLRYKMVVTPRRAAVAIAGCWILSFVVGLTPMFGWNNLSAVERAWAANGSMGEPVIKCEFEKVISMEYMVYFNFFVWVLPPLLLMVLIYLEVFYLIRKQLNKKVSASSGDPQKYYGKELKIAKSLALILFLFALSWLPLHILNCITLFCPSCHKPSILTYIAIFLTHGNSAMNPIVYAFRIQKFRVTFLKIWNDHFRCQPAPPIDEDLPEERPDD
The experiment can be described thus: Displacement of [3H]-DPCPX from human adenosine A1 receptor expressed in CHO-K1 cells after 1 hr by scintillation counting. It is filed as cell-based. The method, boiled down:
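Commercial human A1 membranes (10 µg/well) in HEPES 50 mM, NaCl 100 mM, MgCl2 1 mM buffer; competition against [3H]-DPCPX (4.8 nM final), 1 h at room temperature with orbital shaking. Filtration harvest on polyethyleneimine-treated (0.5%) glass-fibre plates, air-dried, scintillation counting.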

Experiment [2] concerns the target T1, Adenosine receptor A2b. The experiment can be described thus: Displacement of [3H]ZM241385 from human adenosine A2B receptor expressed in CHO cells after 1 hr by scintillation counting. The format is cell-based. The procedure, abridged: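 Whole CHO cells expressing human A2B receptor, harvested mechanically from 80% confluent flasks, frozen, then resuspended in assay buffer on assay day. Competition against [3H]ZM241385 (30 nM final), 1 h at room temperature with shaking. Harvest on 0.5% polyethyleneimine-treated filter plates, air-dried, scintillation counting.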

The structures appear in SMILES notation.

In the case of `CCN(C(C)=O)c1ccc(Cl)c2nc(NC(=O)c3ccc(F)cc3)sc12`, the Ki (as a rule, a dissociation constant, usually derived from enzyme kinetics or from competition with a known ligand) on Adenosine receptor A2a was determined as 15 nM; on Adenosine receptor A1, 30 nM. Also, the IC50 (in general, the concentration needed to halve the response being measured) at Adenosine receptor A2b [1] was determined as 23 nM.
`COc1ccc(N(CC(=O)N(C)C)C(C)=O)c2sc(NC(=O)c3ccc(F)cc3)nc12`: the Ki at Adenosine receptor A2a came to 480 nM; on Adenosine receptor A1, 1600 nM. In addition, the IC50 on Adenosine receptor A2b [1] was 600 nM.
The like results for `COc1ccc(N(CC(=O)O)C(C)=O)c2sc(NC(=O)c3ccc(F)cc3)nc12` were, in that order, 2200 nM, 2600 nM and 6000 nM.
On to `COc1ccc(NC(C)=O)c2sc(NC(=O)c3ccc(F)cc3)nc12`, for which the Ki amounted to 250 nM on Adenosine receptor A2a, 130 nM at Adenosine receptor A2b [2] and 1600 nM on Adenosine receptor A1. Moreover, the IC50 on Adenosine receptor A2b [1] was found to be 350 nM.
Take `CCN(C(C)=O)c1ccc(OC)c2nc(NC(=O)c3cc[nH]c3)sc12`: the Ki was 18 nM on Adenosine receptor A2a and 35 nM on Adenosine receptor A1. In addition, the IC50 at Adenosine receptor A2b [1] was 7 nM.
For `CNC(=O)CN(C(C)=O)c1ccc(OC)c2nc(NC(=O)c3ccc(F)cc3)sc12`, in that order: 330 nM, 790 nM and 350 nM.
For `COc1ccc(N(CC(N)=O)C(C)=O)c2sc(NC(=O)c3ccc(F)cc3)nc12`, the figures for the inhibition constant (Ki) on Adenosine receptor A2a and on Adenosine receptor A1 were 160 nM and 560 nM, respectively. For the same compound, on Adenosine receptor A2b [1], the IC50 was found to be 60 nM.
The like results for `CCN(C(C)=O)c1ccc(OC)c2nc(NC(=O)c3ccc(C(=O)NC)cc3)sc12` were, in that order, 84 nM, 185 nM and 21 nM.
For the compound `CCN(C(C)=O)c1ccc(OC)c2nc(NC(=O)c3cn[nH]c3)sc12`, at Adenosine receptor A2b [1], the IC50 is 21 nM.
As for `CCN(C(C)=O)c1ccc(OC)c2nc(NC(=O)c3cnn(C)c3)sc12`, the Ki at Adenosine receptor A2a is 41 nM; on Adenosine receptor A2b [2] it was 19 nM. The IC50 on Adenosine receptor A2b [1] amounted to 29 nM.
On to `CCN(C(C)=O)c1ccc(OC)c2nc(NC(=O)c3ccc(C(=O)N4CCCC4)cc3)sc12`, for which the figures for the Ki at Adenosine receptor A2a and on Adenosine receptor A1 were 68 nM and 50 nM, respectively. For the same compound, at Adenosine receptor A2b [1], the IC50 was 16 nM.
The like results for `COc1ccc(N(CCCO)C(C)=O)c2sc(NC(=O)c3ccc(F)cc3)nc12` were, in that order, 29 nM, 100 nM and 42 nM.
For `COC(=O)CN(C(C)=O)c1ccc(OC)c2nc(NC(=O)c3ccc(F)cc3)sc12`, in that order: 5 nM, 23 nM and 8 nM.
For `COCCN(C(C)=O)c1ccc(OC)c2nc(NC(=O)c3ccc(F)cc3)sc12`, in that order: 38 nM, 110 nM and 33 nM.
For `COc1ccc(N(CC(C)C)C(C)=O)c2sc(NC(=O)c3ccc(F)cc3)nc12`, the Ki stood at 3 nM on Adenosine receptor A2a and 37 nM at Adenosine receptor A1. Further, the IC50 on Adenosine receptor A2b [1] came to 23 nM.
In the case of `CCN(C(C)=O)c1ccc(OC)c2nc(NC(=O)c3ccc(F)cc3)sc12`, the Ki was 22 nM at Adenosine receptor A2a, 13 nM at Adenosine receptor A2b [2] and 66 nM at Adenosine receptor A1. The IC50 at Adenosine receptor A2b [1] worked out at 12 nM.
The like results for `COc1ccc(N(C)C(C)=O)c2sc(NC(=O)c3ccc(F)cc3)nc12` were, in that order, 39 nM, 22 nM, 66 nM and 15 nM.
Turning to `COc1ccc(N(CCO)C(C)=O)c2sc(NC(=O)c3ccc(F)cc3)nc12`, the Ki at Adenosine receptor A2a worked out at 98 nM; on Adenosine receptor A1, 450 nM. Further, at Adenosine receptor A2b [1], the IC50 was found to be 77 nM.
The like results for `COc1ccc(N(C(C)=O)C(F)F)c2sc(NC(=O)c3ccc(F)cc3)nc12` were, in that order, 61 nM, 30 nM and 230 nM.
On to `COc1ccc(N(CC(F)(F)F)C(C)=O)c2sc(NC(=O)c3ccc(F)cc3)nc12`, for which the Ki was 35 nM on Adenosine receptor A2a and 42 nM at Adenosine receptor A1. Besides, the IC50 on Adenosine receptor A2b [1] was determined as 40 nM.
For `COc1ccc(N(C(C)=O)C(C)C)c2sc(NC(=O)c3ccc(F)cc3)nc12`, the IC50 on Adenosine receptor A2b [1] came out at 19 nM.
